M1 antag: human CHRM1 antagonism; inhibition, % at 3 µM; hit rate 1.3% among 360,000; P11229; CHO-K1 hM1, Fluo-8 calcium fluorescence, ACh EC80 antagonist;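 active = percent inhibition above its own plate's cutoff, namely the mean of that plate's compound wells plus 3 SD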;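 note: peak over basal fluorescence ratio during 140 s after agonist addition; 0% = ACh EC80 plus DMSO and 100% = DMSO alone without agonist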
Target sequence (P11229 whole entry, looked up): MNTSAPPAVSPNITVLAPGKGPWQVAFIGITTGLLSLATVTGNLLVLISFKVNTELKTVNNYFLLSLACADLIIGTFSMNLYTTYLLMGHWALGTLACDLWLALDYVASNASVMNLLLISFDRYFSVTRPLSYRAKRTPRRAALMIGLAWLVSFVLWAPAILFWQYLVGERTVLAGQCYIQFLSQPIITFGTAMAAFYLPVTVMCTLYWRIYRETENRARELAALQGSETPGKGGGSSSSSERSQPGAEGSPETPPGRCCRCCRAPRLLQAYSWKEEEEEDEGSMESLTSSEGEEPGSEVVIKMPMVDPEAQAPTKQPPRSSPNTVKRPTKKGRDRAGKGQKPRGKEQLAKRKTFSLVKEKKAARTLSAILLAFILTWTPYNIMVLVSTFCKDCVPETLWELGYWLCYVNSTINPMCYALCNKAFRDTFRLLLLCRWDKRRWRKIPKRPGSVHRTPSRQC
M1 ag: agonists of human M1 muscarinic receptor; P11229; CHO-K1 hM1, Fluo-8 calcium fluorescence, agonist mode; 0% DMSO, 100% acetylcholine EC100; activation, % at 3 µM; hit rate 0.33% among 360,000; AID 588814;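 active = activation above the run's mean compound activation plus 3 SD, cut at about 16% in these data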;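 note: peak over basal fluorescence ratio within a 140 s kinetic read after compound addition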
M1 PAM: potentiates human M1 receptor response to acetylcholine. hit rate 0.088% among 360,000. P11229. CHO-K1 hM1, Fluo-8 calcium fluorescence, ACh EC20; 0% = ACh EC20, 100% = maximal ACh. activation, % at 3 µM; in the data active = activation above about 19%, passing the limit was not always enough
TAAR1 agonist: human TAAR1 agonism. activation, % at 3 µM. hit rate 0.99% among 360,000. Q96RJ0. CHO RD-HGA16 TAAR1, Fluo-8 calcium fluorescence; vehicle wells 0%, saturating PEA agonist 100%;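 active = activation above the mean activation of all test compounds in the run plus 3 SD, cut at about 38% in these data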
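System: CHO-derived RD-HGA16 cells with stable Gα16 and human TAAR1. Times: 17-24 h plating, Fluo-8 75 min 37 °C, 30 min RT. Measured by: calcium-sensitive Fluo-8 signal, excitation 470-495, emission 515-575 nm. Read-out basis: % activation relative to PEA EC100 response. Control set: DMSO and PEA EC100. Repeats: no replicates (n 1).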
TAAR1 antag: antagonists of human TAAR1; Q96RJ0; CHO RD-HGA16 TAAR1, Fluo-8 calcium fluorescence, antagonist; inhibition, % at 3 µM; hit rate 1.5% among 360,000; AID 624466;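 active = inhibition above a per-plate cutoff, the mean inhibition of test compounds on that plate plus 3 SD, cut at about 49% in these data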;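 note: 0% = DMSO plus EC80 beta-PEA response and 100% = DMSO alone without agonist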
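test system = CHO RD-HGA16 cells bearing hTAAR1 | replication = singlicate | controls = DMSO-only wells and EC80 β-PEA-stimulated wells | reagent = EC80 β-phenethylamine stimulus | read-out basis = percent inhibition of PEA-evoked calcium signal, max/basal emission ratio | schedule = seeding 17-24 h prior, 75-min 37 °C, 30-min RT dye loading | signal = kinetic Fluo-8 calcium fluorescence measurement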
Active calls of the source: *; / = not tested or not shown. An excerpt weighted towards active compounds, which were near 3.4% of everything screened.

SMILES	M1 antag	M1 ag	M1 PAM	TAAR1 agonist	TAAR1 antag
C[C@H]1Cn2cnc(C(=O)N3CCN(C(=O)OC(C)(C)C)CC3)c2C(=O)N1	/	/	/	0.1	3.5
OCCOc1ccc(CN2CCCC(N3CCN(c4ccc(F)cc4)CC3)C2)cc1 (stereo unspecified)	1.9	-10.0	-1.0	0.0	-11.7
O=C1CCN(C(=O)c2ccccc2)c2ccccc21	2.9	-4.7	-1.2	3.1	0.6
Cc1noc(C)c1S(=O)(=O)N1CCN(c2ccc(Cl)cc2)CC1	-5.3	-4.0	0.9	0.1	-9.6
CCOC(=O)CCNC(=O)N1CCCC(N(C)CCc2ccccc2)C1 (stereo unspecified)	-10.5	-7.5	6.9	0.5	-5.5
C=CCN=C1NC(c2cccc(C(F)(F)F)c2)C(C(=O)OC)=C(C)N1Cc1ccccc1C(F)(F)F (stereo unspecified)	/	/	/	3.7	-3.0
CC(C)CN1CCN(CCCOC(=O)Nc2cccc3ccccc23)CC1C (stereo unspecified)	31.9*	-7.1	-22.5	2.7	-24.3
Cc1ccc(OCCOC(=O)c2cc(S(=O)(=O)N3CCCCC3)ccc2N2CCOCC2)cc1	28.5*	-4.3	-10.6	0.1	50.1*
CN(CC(=O)Nc1ccc(Cl)c(Cl)c1)CC(=O)N1CCCCCC1	70.6*	-6.2	-28.6	3.3	9.3
COC(=O)c1ccccc1COc1cccn2c(N(C)Cc3cccs3)c(C)nc12	26.9	0.2	-18.2	7.5	45.1
O=C(Nc1cccc(C(=O)Nc2cccc(Br)c2)c1)c1ccccc1	0.1	3.2	-7.7	15.7	62.1*
CN1CCN(C2=C(Cl)C(=O)N(c3cccc(Cl)c3)C2=O)CC1	0.1	-4.9	5.6	1.3	-6.4
CN1CCN(C2=C(Cl)C(=O)N(Cc3ccccc3)C2=O)CC1	27.0*	-6.2	-26.0	10.9	9.9
COc1cc(OC)cc(N(C(=O)CNC(=O)c2ccco2)C(C(=O)NCC2CCCO2)c2ccccc2)c1 (stereo unspecified)	17.3	-0.1	-8.3	15.2	52.0*
CCS(=O)(=O)c1ccc(-c2cccc(NC(=O)COc3ccc(Cl)cc3)c2)nn1	6.8	3.8	-0.1	7.6	49.2*
Cn1c(N2CCN(C(=O)Nc3ccc(F)cc3)CC2)nc2ccccc21	-3.8	-3.5	1.2	1.8	-7.9
CN1CCC(=C2c3ccccc3CCc3sccc32)CC1	98.5*	-3.8	-26.3	/	/
Cc1nc2ccc(S(=O)(=O)Nc3cccc(-c4nc5cccnc5s4)c3C)cc2s1	39.2*	1.7	-19.1	4.5	59.3*
CNC(=O)C1Cc2c(-c3ccc(Cl)cc3)ccnc2O1 (stereo unspecified)	-12.9	-3.0	7.8	-0.3	-11.6
CCOc1ncccc1C(=O)Nc1cc(S(=O)(=O)N(CC)CC)ccc1N1CCOCC1	4.9	3.7	17.1	7.2	-21.5
Cc1ccc(C(NC(=O)C2CCN(CCOc3ccccc3)CC2)c2ccccn2)cc1 (stereo unspecified)	33.3*	-8.6	-23.5	2.6	-14.8
CCSc1nsc(NC(=O)Nc2cccc(OC)c2)n1	26.9*	3.8	-13.9	9.0	32.4
O=C(N/N=C/c1cccc(Oc2ccccc2)c1)c1cccc(Br)c1	-1.2	-6.0	2.0	2.5	57.5*
COC(=O)[C@]12C[C@H](CC(=O)N3CCC(c4ccccc4)CC3)C(=O)N(Cc3ccccc3)C1=C[C@H](C(C)(C)C)O[C@@H]2C	/	/	/	-0.2	-24.4
Cc1cc(C(=O)N2CCCC(C)(C(=O)NS(=O)(=O)C3CC3)C2)n(C(C)(C)C)n1 (stereo unspecified)	-9.5	-2.4	4.4	1.1	-2.0
SMILES	M1 antag	M1 ag	M1 PAM	TAAR1 agonist	TAAR1 antag
CC1=C(C(=O)Nc2ccccc2)C(c2ccco2)C(C#N)=C(SCC(=O)OC(C)C)N1 (stereo unspecified)	32.6*	-1.0	-9.8	/	/
COc1ccc([C@H]2C(C#N)=C([S-])N[C@](C)(O)[C@@H]2[n+]2ccccc2)cc1	74.3*	-8.8	-24.6	9.8	1.2
Nc1nc2c(s1)CCc1ccccc1-2	-4.2	-7.4	1.9	1.8	11.5
CCN(CC)CC#CCC(O)(c1ccccc1)C1CCCCC1 (stereo unspecified)	98.8*	-15.2	-38.0	9.9	-2.1
COCc1cc(N2CCNC[C@@H]2C)ccc1N1CCS(=O)(=O)CC1	/	/	/	1.8	-20.5
COc1ccc(N2C(=O)[C@H]3CCC=C[C@H]3[C@@H]2c2ccccc2Br)cc1	47.4*	-7.9	-26.6	-1.3	-8.2
O=C(c1cccc(S(=O)(=O)N2CCN(c3ccc(F)cc3)CC2)c1)N1CCCC(C(F)(F)F)C1 (stereo unspecified)	34.3*	-2.0	-12.4	0.3	-6.0
O=C1C=CC(=NN=C(c2ccccc2)c2ccccc2)C=C1	7.3	1.6	2.1	-1.6	-16.5
CCOC(=O)C1CCCN(C(=O)c2cccc(S(=O)(=O)N3CCCC3)c2)C1 (stereo unspecified)	-7.2	-3.6	11.0	3.7	2.4
Cc1ccc(Cl)cc1-c1cc(C(=O)Nc2ccc(F)cc2)[nH]n1	13.2	-2.2	-15.9	2.8	23.5
CCc1nc2ccc(C(=O)NCCN3CCCC3)cn2c1N(C)Cc1ccc(OC)cc1	45.3*	-10.2	-28.4	0.6	-19.6
CN1CCC(OC2c3ccccc3CCc3ccccc32)CC1	99.3*	-6.0	-29.7	6.5	-38.2
COc1cccc(-c2c(C(=O)N/N=C/c3ccc(C)o3)nnn2-c2nonc2N)c1	0.4	8.8	1.5	41.6*	26.9
O=C(Nc1cccs1)Nc1ccc(F)cc1F	-4.2	1.4	2.4	39.3*	-10.1
COc1cccc(-c2c(C(=O)N/N=C/c3ccncc3)nnn2-c2nonc2N)c1	3.8	1.5	0.6	15.8	2.9
CC1CCN(c2ccc3c(c2)S(=O)(=O)c2cccc(C(=O)NC[C@@H]4CCCO4)c2C3=O)CC1	30.1	-0.9	-17.7	30.8	59.5*
C=C1[C@@H](CCO)N(S(=O)C(C)(C)C)C[C@@H]1C (stereo partly specified)	/	/	/	-0.1	0.6
O=C(OCCOc1ccc(Cl)cc1)c1cc(S(=O)(=O)N2CCCCC2)ccc1N1CCOCC1	19.5	-4.9	-4.0	0.3	32.2
Cc1ccccc1N=C1SC(CC(=O)Nc2ccc3ccccc3c2)C(=O)N1Cc1ccccn1 (stereo unspecified)	-0.8	-0.5	0.4	9.8	50.6*
O=C1N[C@@H](c2ccccc2)COC(=O)[C@@H](Cc2ccc(F)cc2)C/C=C\C[C@@H]1CC(=O)N(CCO)Cc1ccccc1	32.4	4.4	-19.2	39.2*	77.5*
CCN1CCN(Cc2ccc(NC(=O)CC3Oc4ccc(C)cc4NC3=O)cc2)CC1 (stereo unspecified)	40.4*	-13.9	-32.7	0.9	-11.2
CC(=O)c1cccc(NC(=O)c2ccc(N(C)S(=O)(=O)c3ccc(C)cc3)cc2)c1	7.6	1.2	-1.8	6.9	54.9*
Cc1ccc(S(=O)(=O)N2CCOCC2)cc1C(=O)NC(=S)N1CC(C)CC(C)C1 (stereo unspecified)	11.9	-5.3	-2.4	38.8*	-2.4
CC1CCN(C(=O)c2ccc(CSc3nc4ccncc4n3Cc3ccc(F)cc3)cc2)CC1	38.0*	-12.1	-27.1	4.1	-0.1

Screening results deposited in PubChem BioAssay by The Scripps Research Institute Molecular Screening Center.
